Measurements gathered from unrelated publications.
Protocols differ between the studies behind these lines.
Target: Serine/threonine-protein kinase N2 (PKN2, Homo sapiens, UniProt Q16513)

SMILES	read-out	mode	method	cell line	tested at	quantity	result
O=C(Nc1cnc(Oc2ccc(F)cc2)nc1)N1CCc2ncccc2[C@@H]1c1ccc(F)cc1	cell-free assay	–	competition with immobilised ligand	–	1 µM	remaining binding	78%
Nc1ncnc2occ(-c3ccc(NC(=O)Nc4cc(C(F)(F)F)ccc4F)cc3)c12	cell-free assay	inhibitor	–	–	20 µM	remaining signal	58%
CC(C)(C)c1nc(-c2cccc(NS(=O)(=O)c3c(F)cccc3F)c2F)c(-c2ccnc(N)n2)s1	enzyme activity	inhibitor	radiometric	–	1 µM	remaining activity	78%
Cc1ccc(C(=O)Nc2ccc(CN3CCN(C)CC3)c(C(F)(F)F)c2)cc1C#Cc1cnc2cccnn12	enzyme activity	inhibitor	–	–	23.5 nM	remaining activity	99%
Cc1sc(C(=O)NC2COC2)cc1-n1cc(NC(=O)Nc2c(F)cccc2Cl)cn1	enzyme activity	inhibitor	–	–	10 µM	remaining activity	87.1%
COc1cc(/C=C/C(=O)CC(=O)/C=C/c2ccc(O)c(OC)c2)ccc1O	enzyme activity	inhibitor	–	–	1 µM	activity vs control	114%
CCCOc1ccc(OC)c(F)c1C(=O)c1ccc(C(=O)N[C@@H]2CNC[C@H]2NC(=O)c2ccc3[nH]ncc3c2)cc1	enzyme activity	inhibitor	–	–	0.1 µM	remaining activity	53%
Oc1cccc(-c2nc(N3CCOCC3)c3oc4ncccc4c3n2)c1	enzyme activity	inhibitor	–	–	10 µM	remaining activity	71%
O=C(Nc1cnn(-c2csc(C(=O)NC3COC3)c2)c1)Nc1c(F)cccc1Cl	enzyme activity	inhibitor	–	–	5 µM	remaining activity	105%
O=c1nc(-c2ccccn2)sc2ccccc12	binding	–	competition with immobilised ligand	–	1 µM	remaining binding	100%
Cc1ccc(Nc2nccc(N(C)c3ccc4c(C)n(C)nc4c3)n2)cc1S(N)(=O)=O	enzyme activity	inhibitor	–	–	0.3 µM	inhibition	19%
CNCc1ccc(-c2cc(-c3nc(-c4ccc(S(=O)(=O)C(C)C)cc4)cnc3N)on2)cc1	enzyme activity	inhibitor	–	–	2 µM	inhibition	82%
N#CCCc1ccc2c(c1)-c1[nH]c3ccc([N+](=O)[O-])cc3c1CC(=O)N2	cell-free assay	–	–	–	0.5 µM	remaining signal	77.9%
CNc1cc(Oc2cc(C(=O)Nc3cc(N4CCN(C)CC4)cc(C(F)(F)F)c3)ccc2C)ncn1	target engagement in cells	inhibitor	chemoproteomics	Huh-7	1 µM	inhibition	-99.7%
Cc1nc(Cc2cccc(C(F)(F)F)c2)sc1-c1ccc(C(N)=O)nc1	cell-free assay	–	competition with immobilised ligand	–	1 µM	remaining binding	91%
O=C1Nc2ccc(Cl)cc2C1=Cc1cc(Cl)c(O)c(Cl)c1	cell-free assay	–	–	–	0.5 µM	remaining signal	114%
CCCS(=O)(=O)Nc1ccc(F)c(C(=O)c2c[nH]c3ncc(-c4ccc(Cl)cc4)cc23)c1F	enzyme activity	inhibitor	–	–	1 µM	inhibition	< 10%
CCCCNc1ncc2c(-c3ccc(F)cc3)nn(C[C@H]3CC[C@H](N)CC3)c2n1	target engagement in cells	inhibitor	chemoproteomics	–	20 mM	inhibition	2.9%

SMILES	read-out	mode	method	cell line	tested at	quantity	result
Cc1cc(C)c(-n2ccn3nc(-c4cccnc4)cc23)cc1NC(=O)c1cc(C#N)cc(S(F)(F)(F)(F)F)c1	cell-free assay	–	competition with immobilised ligand	–	0.1 µM	remaining binding	100%
COc1cccc2c(NCc3ccccc3)nc(-n3c(N)nc4ccccc43)nc12	target engagement in cells	inhibitor	chemoproteomics	–	20 mM	inhibition	-3.6%
Nc1nc(Nc2ccccc2)sc1C(=O)c1c(F)cccc1F	enzyme activity	inhibitor	–	–	10 µM	remaining activity	57%
Cn1c2c(c3ccc(Cl)c(Cl)c31)C(C#N)C(C)(C)NC2=O (centres unmarked)	thermal stability	–	DSF	–	10 µM	ΔTm	1.3 °C
Cc1cc(NC(=O)c2cccc3cc(-c4cccc5[nH]nc(N)c45)ccc23)ccc1F	enzyme activity	inhibitor	–	–	0.1 µM	activity vs control	101%
CNC(=O)Nc1ccc2c(c1)CC[C@@]21OC(=O)N(CC(=O)N(Cc2ccc(F)cc2)[C@@H](C)C(F)(F)F)C1=O	cell-free assay	–	competition with immobilised ligand	–	1 µM	remaining binding	97%
Cn1c(=O)n(-c2ccc(C(C)(C)C#N)cc2)c2c3cc(-c4cnc5ccccc5c4)ccc3ncc21	enzyme activity	inhibitor	–	–	10 µM	remaining activity	74%
CNC(=O)c1cc(Oc2ccc(NC(=O)Nc3ccc(Cl)c(C(F)(F)F)c3)cc2)ccn1	enzyme activity	inhibitor	–	–	10 µM	inhibition	20%
Cc1cc(-n2nc(Cc3cc(F)cc(C(F)(F)F)c3)nc2C)ccc1C(N)=O	cell-free assay	–	competition with immobilised ligand	–	1 µM	remaining binding	100%
COc1cc(Nc2cnc(C#N)c(O[C@H](C)CN(C)C)n2)ncc1-c1cnn(C)c1	enzyme activity	inhibitor	radiometric	–	1 µM	remaining activity	87%
Cn1c2c(c3ccc(Cl)c(Cl)c31)C(C#N)C1(CCCC1)NC2=O (centres unmarked)	thermal stability	–	DSF	–	10 µM	ΔTm	0 °C
CC1=C(C#N)[C@@H](c2ccc3[nH]nc(C)c3c2)C(C#N)=C(c2ccc(Cl)cc2)N1	cell-free assay	–	competition with immobilised ligand	–	1 µM	remaining binding	74.6%
Cc1ccc(C(=O)NCc2ccsc2)cc1C#Cc1cn(C(C)C)c2ncnc(N)c12	enzyme activity	inhibitor	–	–	1 µM	activity vs control	113%
CC(C)CC(=O)N1CCc2nc(-c3ccc(Br)cc3)nc(N(C)Cc3ccccc3)c2C1	cell-free assay	–	competition with immobilised ligand	–	0.1 µM	remaining binding	80%
CCN(CC)CCNC(=O)c1c(C)[nH]c(/C=C2\C(=O)Nc3ccc(F)cc32)c1C	enzyme activity	inhibitor	–	–	10 µM	inhibition	69%
c1cnn2ncc(-c3ccnc(N4CCC45COC5)n3)c2c1	binding	–	–	–	1 µM	remaining binding	89%
COc1cc(-c2cc(-c3ccc(N4CCNCC4)cc3)cnc2C)cc(OC)c1OC	enzyme activity	inhibitor	–	–	1 µM	inhibition	1%
